Measured values as given in ChEMBL document CHEMBL1926565, “Synthesis, antiproliferative activities and telomerase inhibition evaluation of novel asymmetrical 1,2-disubstituted amidoanthraquinone derivatives” (Eur J Med Chem, 2012).

Assays:
UACC-62 [1] = assay: Cytotoxicity against human UACC62 cells assessed as cellular growth at 10 uM; type: functional
OVCAR-8 [2] = assay: Cytotoxicity against human OVCAR8 cells assessed as cellular growth at 10 uM; type: functional
How it was run: (§1)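 Single-dose screen run by the NCI across its 60-human-tumour-cell-line panel; growth recorded for each cell line.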

HT-29 = assay: Cytotoxicity against human HT-29 cells assessed as cellular growth at 10 uM; type: functional; how it was run: as §1
TK-10 = assay: Cytotoxicity against human TK10 cells assessed as cellular growth at 10 uM; type: functional
T47D = assay: Cytotoxicity against human T47D cells assessed as cellular growth at 10 uM; type: functional
[3] = Growth of human H1299 cells at 10 uM after 48 hrs by MTT assay; conditions: NCI-H1299, 48 h
MDA-MB-435 = assay: Cytotoxicity against human MDA-MB-435 cells assessed as cellular growth at 10 uM; type: functional; how it was run: as §1
A549 [4] = assay: Cytotoxicity against human A549 cells assessed as cellular growth at 10 uM; type: functional; how it was run: as §1
SW-620 = assay: Cytotoxicity against human SW620 cells assessed as cellular growth at 10 uM; type: functional
MDA-MB-468 = assay: Cytotoxicity against human MDA-MB-468 cells assessed as cellular growth at 10 uM; type: functional; how it was run: as §1
HOP-92 [5] = assay: Cytotoxicity against human HOP92 cells assessed as cellular growth at 10 uM; type: functional; how it was run: as §1
SK-MEL-2 [6] = assay: Cytotoxicity against human SK-MEL-2 cells assessed as cellular growth at 10 uM; type: functional; how it was run: as §1
SF-295 = assay: Cytotoxicity against human SF295 cells assessed as cellular growth at 10 uM; type: functional; how it was run: as §1
MCF7 [7] = assay: Cytotoxicity against human MCF7 cells assessed as cellular growth at 10 uM; type: functional; how it was run: as §1
SK-MEL-28 [8] = assay: Cytotoxicity against human SK-MEL-28 cells assessed as cellular growth at 10 uM; type: functional; how it was run: as §1
UO-31 [9] = assay: Cytotoxicity against human UO31 cells assessed as cellular growth at 10 uM; type: functional
K562 [10] = assay: Cytotoxicity against human K562 cells assessed as cellular growth at 10 uM; type: functional; how it was run: as §1
NCI-H522 [11] = assay: Cytotoxicity against human NCI-H522 cells assessed as cellular growth at 10 uM; type: functional; how it was run: as §1
DU-145 [12] = assay: Cytotoxicity against human DU145 cells assessed as cellular growth at 10 uM; type: functional; how it was run: as §1
M14 = assay: Anticancer activity against human M14 cells; type: functional
How it was run: (§2)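 NCI 60-human-tumour-cell-line panel. Selected analogues were first run at one dose, then some were carried into multi-dose testing. GI50 (50% growth inhibition), TGI (total growth inhibition) and LC50 (50% cell kill) were read as values interpolated where the dose–response curves cross these levels.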

HCT-116 = assay: Anticancer activity against human HCT116 cells; type: functional; how it was run: as §2
SR = assay: Anticancer activity against human SR cells; type: functional; how it was run: as §2
SK-MEL-5 = assay: Anticancer activity against human SK-MEL-5 cells; type: functional; how it was run: as §2
OVCAR-3 = assay: Anticancer activity against human OVCAR3 cells; type: functional; how it was run: as §2
Malme-3M = assay: Anticancer activity against human MALME-3M cells; type: functional
How it was run: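 Tested by the NCI in its 60-human-tumour-cell-line panel. Dose-response curves were run, and GI₅₀ (50% growth inhibition), TGI (total growth inhibition) and LC₅₀ (50% cell killing) were read as interpolated concentrations where the curves cross those levels.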

SNB-75 = assay: Anticancer activity against human SNB75 cells; type: functional; conditions: read-out: LC50 (the source's name); how it was run: as §2
HCT-15 = assay: Anticancer activity against human HCT15 cells; type: functional; how it was run: as §2
DU-145 [13] = assay: Anticancer activity against human DU145 cells; type: functional; how it was run: as §2
RXF 393 = assay: Anticancer activity against human RXF393 cells; type: functional; how it was run: as §2
NCI-H460 = assay: Anticancer activity against human NCI-H460 cells; type: functional; how it was run: as §2
SK-OV-3 = assay: Anticancer activity against human SKOV3 cells; type: functional; how it was run: as §2
UACC-62 [14] = assay: Anticancer activity against human UACC62 cells; type: functional
SN12C = assay: Anticancer activity against human SN12C cells; type: functional; how it was run: as §2
SK-MEL-28 [15] = assay: Anticancer activity against human SK-MEL-28 cells; type: functional; how it was run: as §2
CAKI-1 = assay: Anticancer activity against human Caki1 cells; type: functional; how it was run: as §2
NCI-H522 [16] = assay: Anticancer activity against human NCI-H522 cells; type: functional; how it was run: as §2
COLO 205 = assay: Anticancer activity against human COLO205 cells; type: functional; how it was run: as §2
OVCAR-8 [17] = assay: Anticancer activity against human OVCAR8 cells; type: functional; how it was run: as §2
HOP-92 [18] = assay: Anticancer activity against human HOP92 cells; type: functional; how it was run: as §2
HOP-62 = assay: Anticancer activity against human HOP62 cells; type: functional; how it was run: as §2
BT-549 = assay: Anticancer activity against human BT549 cells; type: functional; how it was run: as §2
A549 [19] = assay: Anticancer activity against human A549 cells; type: functional; how it was run: as §2
UO-31 [20] = assay: Anticancer activity against human UO31 cells; type: functional; conditions: read-out: LC50 (the source's name)
MCF7 [21] = assay: Anticancer activity against human MCF7 cells; type: functional; how it was run: as §2
K562 [22] = assay: Anticancer activity against human K562 cells; type: functional; how it was run: as §2
HCC 2998 = assay: Anticancer activity against human HCC2998 cells; type: functional; conditions: read-out: LC50 (the source's name); how it was run: as §2
RPMI-8226 = assay: Anticancer activity against human RPMI8226 cells; type: functional; how it was run: as §2
[23] = Anticancer activity against human Hs 578T cells; type: functional; how it was run: as §2
SK-MEL-2 [24] = assay: Anticancer activity against human SK-MEL-2 cells; type: functional; how it was run: as §2
[25] = read-out: LC50 (the source's name)

## Cc1ccc(C(=O)Nc2c(NC(=O)CN3CCCC3)ccc3c2C(=O)c2ccccc2C3=O)cc1
UACC-62 [1]
  Activity: 76.82%
OVCAR-8 [2]
  Activity: 65.02%
HT-29
  Activity: 31.34%
TK-10
  Activity: 86.85%
T47D
  Activity: 44.33%
[3]
  growth, % of control at 10 µM: 69%
MDA-MB-435
  Activity: 79.14%
A549 [4]
  Activity: 84.88%
SW-620
  Activity: 82.29%
MDA-MB-468
  Activity: 69.27%
HOP-92 [5]
  Activity: 59.33%
SK-MEL-2 [6]
  Activity: 102.17%
SF-295
  Activity: 68.97%
MCF7 [7]
  Activity: 70.79%
SK-MEL-28 [8]
  Activity: 92.18%
UO-31 [9]
  Activity: 69.24%
K562 [10]
  Activity: 40.86%
NCI-H522 [11]
  Activity: 103.02%
DU-145 [12]
  Activity: 91.52%

## Cc1ccc(C(=O)Nc2c(NC(=O)CCl)ccc3c2C(=O)c2ccccc2C3=O)cc1
M14
  GI50: 4.72 µM
  TGI: 12.4 µM
M14; [25]
  CC50: 31.4 µM
HCT-116
  GI50: 1.05 µM
  TGI: 2.46 µM
HCT-116; [25]
  CC50: 9.32 µM
UACC-62 [1]
  Activity: -67.8%
SR
  GI50: 1.59 µM
  LC50: > 50 µM
  TGI: > 50 µM
OVCAR-8 [2]
  Activity: 8.72%
SK-MEL-5
  GI50: 0.83 µM
  TGI: 1.53 µM
SK-MEL-5; [25]
  CC50: 2.83 µM
OVCAR-3
  GI50: 1.35 µM
  TGI: 3.54 µM
OVCAR-3; [25]
  CC50: 15.2 µM
Malme-3M
  GI50: 5.89 µM
  TGI: 15.6 µM
Malme-3M; [25]
  CC50: 41.1 µM
SNB-75
  CC50: 30.5 µM
HCT-15
  LC50: 28.4 µM
HT-29
  Activity: 3.37%
TK-10
  Activity: 130.52%
DU-145 [13]
  GI50: 2.69 µM
  TGI: 9.07 µM
DU-145 [13]; [25]
  CC50: 23 µM
RXF 393
  GI50: 7.84 µM
  TGI: 16.5 µM
RXF 393; [25]
  CC50: 34.6 µM
NCI-H460
  GI50: 5.81 µM
  LC50 (50% cell kill): 34.1 µM
  TGI: 14.1 µM
SK-OV-3
  GI50: 13.2 µM
  TGI: 35.9 µM
SK-OV-3; [25]
  CC50: > 50 µM
UACC-62 [14]
  GI50: 9.92 µM
  TGI: 17.9 µM
UACC-62 [14]; [25]
  CC50: 32.2 µM
T47D
  Activity: -49.46%
SN12C
  GI50: 1.22 µM
  TGI: 3.66 µM
SN12C; [25]
  CC50: > 50 µM
[3]
  growth, % of control at 10 µM: 2%
MDA-MB-435
  Activity: 4.82%
SK-MEL-28 [15]
  GI50: 7.63 µM
  TGI: 15.2 µM
SK-MEL-28 [15]; [25]
  CC50: 30.1 µM
CAKI-1
  GI50: 6.87 µM
  TGI: 15.2 µM
CAKI-1; [25]
  CC50: 33.7 µM
NCI-H522 [16]
  GI50: 0.88 µM
  TGI: 2.03 µM
A549 [4]
  Activity: -81.71%
SW-620
  Activity: -43.27%
MDA-MB-468
  Activity: -83.42%
COLO 205
  GI50: 2.95 µM
  LC50: 23.7 µM
  TGI: 9.65 µM
HOP-92 [5]
  Activity: -68.77%
SK-MEL-2 [6]
  Activity: 52%
SF-295
  Activity: 79.7%
MCF7 [7]
  Activity: -79.28%
SK-MEL-28 [8]
  Activity: -31.94%
UO-31 [9]
  Activity: 42.91%
OVCAR-8 [17]
  GI50: 3.32 µM
  TGI: 28.5 µM
OVCAR-8 [17]; [25]
  CC50: > 50 µM
HOP-92 [18]
  GI50: 9.73 µM
  LC50 (concentration giving 50% cell kill): > 50 µM
  TGI: 31.7 µM
NCI-H522 [11]
  Activity: 57.88%
HOP-62
  GI50: 2.97 µM
  LC50 (50% cell kill): 24.4 µM
  TGI: 9.49 µM
BT-549
  GI50: 2.58 µM
  TGI: 16.3 µM
BT-549; [25]
  CC50: > 50 µM
A549 [19]
  GI50: 12.3 µM
  TGI: 29.2 µM
A549 [19]; [25]
  CC50: > 50 µM
UO-31 [20]
  CC50: 41.3 µM
MCF7 [21]
  GI50: 1.12 µM
  TGI: 4.95 µM
MCF7 [21]; [25]
  CC50: > 50 µM
DU-145 [12]
  Activity: -97.56%
K562 [22]
  GI50: 1.87 µM
  LC50 (50% net cell kill): > 50 µM
  TGI: 4.04 µM
HCC 2998
  CC50: 29.4 µM
RPMI-8226
  GI50: 1.35 µM
  LC50 (50% cell kill): > 50 µM
  TGI: > 50 µM
[23]
  GI50: 1.64 µM
  TGI: 9.12 µM
[23]; [25]
  CC50: > 50 µM
SK-MEL-2 [24]
  GI50: 1.34 µM
  TGI: 4.4 µM
SK-MEL-2 [24]; [25]
  CC50: > 50 µM

## Cc1ccc(C(=O)Nc2ccc3c(c2NC(=O)c2ccc(C)cc2)C(=O)c2ccccc2C3=O)cc1
UACC-62 [1]
  Activity: 87.5%
OVCAR-8 [2]
  Activity: 85.43%
HT-29
  Activity: 99.39%
TK-10
  Activity: 124.91%
T47D
  Activity: 100%
[3]
  growth, % of control at 10 µM: 116%
A549 [4]
  Activity: 90.46%
SW-620
  Activity: 93.79%
MDA-MB-468
  Activity: 104.17%
HOP-92 [5]
  Activity: 91.21%
SK-MEL-2 [6]
  Activity: 100.65%
SF-295
  Activity: 110.81%
MCF7 [7]
  Activity: 71.71%
SK-MEL-28 [8]
  Activity: 99.46%
UO-31 [9]
  Activity: 66.54%
K562 [10]
  Activity: 107.54%
NCI-H522 [11]
  Activity: 72.05%
DU-145 [12]
  Activity: 95.93%
